In brackets after ≈: the same amount, converted by molar mass.
How the values were obtained:
Stromelysin-1 = Stromelysin-1 (Homo sapiens, UniProt P08254); assay: Inhibition of MMP3
Procedure, shortened: (§1)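 Catalytic-domain enzyme; 1 µM stock activated with APMA (1 mM, 1 h at 37 °C for MMP-2; 2 mM, 3 h at 37 °C for MMP-3), then diluted to 10 nM in Tris–HCl buffer. Assay used 0.1 nM enzyme and 5 µM fluorogenic substrate Mca-Arg-Pro-Lys-Tyr-Ala-Nva-Trp-Met-Lys(Dnp)-NH2. Inhibitor (≤1% DMSO) preincubated with enzyme 15 min at 37 °C. After substrate, 1 h at 37 °C; fluorescence read at ex 328/em 393 nm. IC50 taken from concentration–response curves as the geometric mean of ≥3 experiments.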

[1] = target: 72 kDa type IV collagenase (Homo sapiens, UniProt P08253); assay: Inhibition of MMP2; procedure, shortened: as §1
72 kDa type IV collagenase, sequence (P08253 whole entry): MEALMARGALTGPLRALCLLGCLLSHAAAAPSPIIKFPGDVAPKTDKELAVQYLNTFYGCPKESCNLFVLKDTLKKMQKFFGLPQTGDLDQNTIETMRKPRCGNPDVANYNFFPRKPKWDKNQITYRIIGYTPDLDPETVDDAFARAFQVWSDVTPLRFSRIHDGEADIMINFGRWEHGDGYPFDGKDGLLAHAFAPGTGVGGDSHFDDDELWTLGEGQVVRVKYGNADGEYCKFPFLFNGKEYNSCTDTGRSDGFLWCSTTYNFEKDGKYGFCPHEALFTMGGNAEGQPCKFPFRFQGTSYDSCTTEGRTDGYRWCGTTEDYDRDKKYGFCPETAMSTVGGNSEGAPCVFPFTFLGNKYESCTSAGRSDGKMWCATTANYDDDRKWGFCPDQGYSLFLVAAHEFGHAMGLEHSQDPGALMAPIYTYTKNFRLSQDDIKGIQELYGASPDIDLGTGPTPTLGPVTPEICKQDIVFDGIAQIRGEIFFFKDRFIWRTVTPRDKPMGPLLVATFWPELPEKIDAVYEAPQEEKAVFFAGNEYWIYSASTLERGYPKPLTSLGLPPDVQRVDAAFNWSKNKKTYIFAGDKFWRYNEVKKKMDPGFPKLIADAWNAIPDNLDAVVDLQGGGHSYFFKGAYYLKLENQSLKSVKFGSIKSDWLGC

[2] = Aqueous solubility of the compound; format: physicochemical
Procedure, shortened: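 Solubility in aqueous media determined across pH 1, 5, 7, 9 and 11.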

[3] = Selectivity for MMP3 over MMP2
Interstitial collagenase = target: T1, Interstitial collagenase (Homo sapiens, UniProt P03956); assay: Inhibition of MMP1
T1 sequence (P03956 whole entry): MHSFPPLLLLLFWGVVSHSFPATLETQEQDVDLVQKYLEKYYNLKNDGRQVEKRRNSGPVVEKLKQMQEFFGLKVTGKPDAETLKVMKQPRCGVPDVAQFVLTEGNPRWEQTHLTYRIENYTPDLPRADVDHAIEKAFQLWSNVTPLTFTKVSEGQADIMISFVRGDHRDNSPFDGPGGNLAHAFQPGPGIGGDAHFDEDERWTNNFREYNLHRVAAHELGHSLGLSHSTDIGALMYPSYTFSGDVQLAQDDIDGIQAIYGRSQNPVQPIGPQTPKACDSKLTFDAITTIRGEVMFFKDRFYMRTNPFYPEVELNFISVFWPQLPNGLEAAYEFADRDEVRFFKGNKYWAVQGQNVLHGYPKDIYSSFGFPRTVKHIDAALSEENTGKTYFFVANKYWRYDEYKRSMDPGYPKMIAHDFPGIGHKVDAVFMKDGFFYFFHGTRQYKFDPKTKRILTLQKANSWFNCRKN

[4] = target: Matrix metalloproteinase-9 (Homo sapiens, UniProt P14780); assay: Inhibition of MMP9
Matrix metalloproteinase-9, sequence (P14780 whole entry): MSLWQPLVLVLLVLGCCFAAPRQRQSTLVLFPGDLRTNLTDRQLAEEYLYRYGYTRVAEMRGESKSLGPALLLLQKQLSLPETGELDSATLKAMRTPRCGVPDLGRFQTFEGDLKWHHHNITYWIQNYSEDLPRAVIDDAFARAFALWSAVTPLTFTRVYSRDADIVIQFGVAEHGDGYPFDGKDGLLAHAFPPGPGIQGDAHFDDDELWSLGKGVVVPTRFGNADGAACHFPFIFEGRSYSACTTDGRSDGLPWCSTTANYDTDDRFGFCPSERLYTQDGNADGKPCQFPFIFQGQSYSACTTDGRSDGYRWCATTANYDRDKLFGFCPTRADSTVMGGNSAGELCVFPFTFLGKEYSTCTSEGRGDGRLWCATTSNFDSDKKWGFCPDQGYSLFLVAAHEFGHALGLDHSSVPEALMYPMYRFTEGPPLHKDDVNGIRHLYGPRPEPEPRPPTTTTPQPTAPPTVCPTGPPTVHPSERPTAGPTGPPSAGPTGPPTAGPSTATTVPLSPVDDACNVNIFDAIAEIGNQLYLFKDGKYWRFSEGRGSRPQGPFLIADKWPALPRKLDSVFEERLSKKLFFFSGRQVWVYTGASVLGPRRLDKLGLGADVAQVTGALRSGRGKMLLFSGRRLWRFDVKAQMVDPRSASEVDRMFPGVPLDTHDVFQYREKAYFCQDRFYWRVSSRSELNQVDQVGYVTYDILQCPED

[5] = target: Matrix metalloproteinase-14 (Homo sapiens, UniProt P50281); assay: Inhibition of MMP14
Collagenase 3 = Collagenase 3 (Homo sapiens, UniProt P45452); assay: Inhibition of MMP13

Stromelysin-1, sequence (P08254 whole entry): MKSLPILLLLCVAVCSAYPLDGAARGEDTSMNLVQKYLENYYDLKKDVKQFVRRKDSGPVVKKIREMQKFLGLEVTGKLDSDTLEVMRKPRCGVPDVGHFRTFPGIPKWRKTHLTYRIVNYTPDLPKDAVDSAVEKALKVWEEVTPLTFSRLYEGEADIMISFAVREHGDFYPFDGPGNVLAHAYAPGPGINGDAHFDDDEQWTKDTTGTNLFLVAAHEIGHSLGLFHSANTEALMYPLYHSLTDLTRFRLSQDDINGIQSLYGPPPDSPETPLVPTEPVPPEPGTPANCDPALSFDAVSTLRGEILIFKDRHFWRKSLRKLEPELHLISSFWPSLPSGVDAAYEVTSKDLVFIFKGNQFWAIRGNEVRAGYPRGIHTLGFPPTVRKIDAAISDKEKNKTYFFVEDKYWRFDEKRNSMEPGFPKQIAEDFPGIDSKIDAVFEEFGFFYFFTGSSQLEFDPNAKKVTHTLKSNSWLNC

Compound | IC50 (Stromelysin-1) | IC50 [1] | also measured
CCc1cc(C2=CCN(S(=O)(=O)CC(=O)NO)CC2)ccc1-c1ccccc1 | 420 nM | 4380 nM | 
CCOc1cccc(-c2ccc(C3CCN(S(=O)(=O)C(C)(C)C(=O)NO)CC3)cc2C)c1 | 2 nM | 457 nM | 
Cc1cc(C2CCN(S(=O)(=O)C(C)(C)C(=O)NO)CC2)ccc1-c1cccc(OCCN(C)C)c1 | 1 nM | 534 nM | 
CCOc1cccc(-c2ccc(C3=CCN(S(=O)(=O)CC(=O)NO)CC3)cc2C)c1 | 4 nM | 998 nM | solubility [2]: < 1 µg/mL
O=C(CS(=O)(=O)N1CC=C(c2ccc(-c3ccccc3)c(Cl)c2)CC1)NO | 55 nM | 620 nM | 
O=C(CS(=O)(=O)N1CC=C(c2ccc(-c3ccccc3)cc2)CC1)NO | 6 nM | 9 nM | Selectivity ratio [3]: < 2
COCCOc1cccc(-c2ccc(C3CCN(S(=O)(=O)C(C)(C)C(=O)NO)CC3)cc2C)c1 | 3 nM | 853 nM | 
Cc1cccc(-c2ccc(C3=CCN(S(=O)(=O)CC(=O)NO)CC3)cc2C)c1 | 4 nM | 776 nM | 
Cc1cc(C2=CCN(S(=O)(=O)CC(=O)NO)CC2)ccc1-c1ccccc1 |  | 320 nM | 
O=C(CS(=O)(=O)N1CC(c2ccc(-c3ccccc3)cc2)C1)NO | 161 nM |  | Selectivity ratio [3]: < 2
CNCCOc1cccc(-c2ccc(C3CCN(S(=O)(=O)C(C)(C)C(=O)NO)CC3)cc2C)c1 | 0.3 nM | 196 nM | 
O=C(CS(=O)(=O)N1CCC(c2ccc(-c3ccccc3)cc2)CC1)NO |  |  | Selectivity ratio [3]: < 2
O=C(CS(=O)(=O)N1CCC(c2ccc(Oc3ccccc3)cc2)CC1)NO | 205 nM |  | Selectivity ratio [3]: < 2
O=C(CS(=O)(=O)N1CC(Oc2ccc(-c3ccccc3)cc2)C1)NO | 84 nM |  | Selectivity ratio [3]: < 2
Cc1cc(C2CCN(S(=O)(=O)C(C)(C)C(=O)NO)CC2)ccc1-c1cccc(OCCO)n1 | 1 nM | 529 nM | IC50 (Interstitial collagenase): 14000 nM; IC50 [4]: 2420 nM; IC50 [5]: 20100 nM; solubility [2]: 1 µg/mL (≈ 2.09 µM)
Cc1cc(C2CCN(S(=O)(=O)C(C)(C)C(=O)NO)CC2)ccc1-c1cccc(OCCO)c1 | 1 nM | 262 nM | IC50 (Interstitial collagenase): 3230 nM; IC50 [4]: 406 nM; IC50 [5]: 1710 nM; solubility [2]: 1 µg/mL (≈ 2.1 µM)
Cc1cc(C2=CCN(S(=O)(=O)CC(=O)NO)CC2)ccc1-c1cccc(OC(F)(F)F)c1 | 51 nM | 173 nM | 
CN(CCc1ccc(-c2ccccc2)cc1)S(=O)(=O)CC(=O)NO | 164 nM |  | Selectivity ratio [3]: < 2
COCc1cccc(-c2ccc(C3=CCN(S(=O)(=O)CC(=O)NO)CC3)cc2C)c1 | 3 nM | 196 nM | 
CN(Cc1ccc(-c2ccccc2)cc1)S(=O)(=O)CC(=O)NO | 378 nM |  | Selectivity ratio [3]: < 2
CCc1cccc(-c2ccc(C3=CCN(S(=O)(=O)CC(=O)NO)CC3)cc2C)c1 | 31 nM | 1210 nM | 
CN(CCCc1ccc(-c2ccccc2)cc1)S(=O)(=O)CC(=O)NO | 174 nM |  | Selectivity ratio [3]: < 2
Cc1cc(C2CCN(S(=O)(=O)C(C)(C)C(=O)NO)CC2)ccc1-c1cccc(OCCN)c1 | 0.4 nM | 188 nM | 
O=C(CS(=O)(=O)N1CC=C(c2ccc(-c3ccccc3)c(C(F)(F)F)c2)CC1)NO | 960 nM | 3080 nM | 
O=C(CS(=O)(=O)N1CC=C(c2ccc(-c3ccccc3)c(F)c2)CC1)NO | 3 nM | 17 nM | 
COc1cccc(-c2ccc(C3=CCN(S(=O)(=O)CC(=O)NO)CC3)cc2C)c1 | 5 nM | 222 nM | 
COC[C@@H](NC(=O)[C@@H](NC(=O)[C@H](CCCc1ccc(-c2ccccc2)c(C)c1)CC(=O)O)C(C)(C)C)c1ccccc1 | 23 nM |  | IC50 (Interstitial collagenase): > 100000 nM; IC50 (Collagenase 3): 2300 nM; IC50 [4]: 30400 nM; IC50 [5]: 66900 nM
